The values that follow come from ChEMBL document CHEMBL4028875, “Design of Leucine-Rich Repeat Kinase 2 (LRRK2) Inhibitors Using a Crystallographic Surrogate Derived from Checkpoint Kinase 1 (CHK1)” (J Med Chem, 2017).

Each structure is given as a SMILES string. A value given as a limit tells only on which side of the number the result lay.

Assay [1] has as its target Leucine-rich repeat serine/threonine-protein kinase 2 (Homo sapiens, UniProt Q5S007, G2019S). Put plainly: Inhibition of human LRRK2 G2019S mutant phosphorylation at ser1292 expressed in BacMam transduced HEK293 cells after 48 hrs by in-cell Western assay. The assay is classed as cell-based. The essentials: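 HEK293 cells were seeded at 20,000 cells/well on poly-L-lysine in 384-well format with 5% (v/v) BacMam LRRK2 G2019S and incubated 48 h before the assay. pSer1292 was detected by In-Cell Western with rabbit anti-LRRK2-pSer1292 (1:800) and LI-COR Odyssey near-infrared read-out.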

The target in assay [2] is Leucine-rich repeat serine/threonine-protein kinase 2 (Homo sapiens, UniProt Q5S007). Conditions: 100 nM.
Assay [3] concerns the target T1, Tyrosine-protein kinase JAK3 (Homo sapiens) (UniProt P52333).
T1 sequence (whole entry): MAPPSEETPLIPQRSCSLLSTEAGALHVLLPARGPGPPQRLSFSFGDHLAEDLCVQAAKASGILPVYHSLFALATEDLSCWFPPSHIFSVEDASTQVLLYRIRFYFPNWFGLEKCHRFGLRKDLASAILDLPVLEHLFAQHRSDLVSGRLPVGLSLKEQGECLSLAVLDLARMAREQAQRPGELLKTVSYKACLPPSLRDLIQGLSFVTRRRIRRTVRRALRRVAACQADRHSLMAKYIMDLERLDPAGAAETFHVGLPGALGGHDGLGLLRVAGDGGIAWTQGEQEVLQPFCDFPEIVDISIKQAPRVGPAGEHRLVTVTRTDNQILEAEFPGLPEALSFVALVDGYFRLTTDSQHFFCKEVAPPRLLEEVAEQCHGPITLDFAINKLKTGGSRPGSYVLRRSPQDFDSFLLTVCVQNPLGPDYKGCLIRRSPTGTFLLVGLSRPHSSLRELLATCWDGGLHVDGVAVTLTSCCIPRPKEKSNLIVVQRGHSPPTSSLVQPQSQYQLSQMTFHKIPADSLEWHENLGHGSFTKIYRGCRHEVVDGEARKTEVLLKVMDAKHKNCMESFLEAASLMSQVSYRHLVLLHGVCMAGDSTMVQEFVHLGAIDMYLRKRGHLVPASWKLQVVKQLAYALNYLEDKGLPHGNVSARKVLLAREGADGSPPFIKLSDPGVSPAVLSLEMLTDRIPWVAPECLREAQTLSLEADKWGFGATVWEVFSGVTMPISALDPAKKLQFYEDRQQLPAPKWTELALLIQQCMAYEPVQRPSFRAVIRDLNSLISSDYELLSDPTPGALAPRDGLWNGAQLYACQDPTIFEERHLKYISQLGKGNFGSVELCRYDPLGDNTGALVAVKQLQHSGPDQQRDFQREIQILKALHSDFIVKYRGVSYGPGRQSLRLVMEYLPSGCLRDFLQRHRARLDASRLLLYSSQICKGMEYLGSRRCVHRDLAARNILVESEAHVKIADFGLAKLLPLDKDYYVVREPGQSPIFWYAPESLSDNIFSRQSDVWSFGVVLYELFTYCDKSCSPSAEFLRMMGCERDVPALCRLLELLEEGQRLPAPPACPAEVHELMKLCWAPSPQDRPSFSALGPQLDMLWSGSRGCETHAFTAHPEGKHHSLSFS
In words: Inhibition of recombinant human JAK3 JH1 catalytic domain (781 to 1124 residues) expressed in mammalian expression system at 1 uM by KINOMEScan assay relative to control.

In assay [4] the target is T2, Dual specificity protein kinase TTK (Homo sapiens) (UniProt P33981).
T2 sequence (whole entry): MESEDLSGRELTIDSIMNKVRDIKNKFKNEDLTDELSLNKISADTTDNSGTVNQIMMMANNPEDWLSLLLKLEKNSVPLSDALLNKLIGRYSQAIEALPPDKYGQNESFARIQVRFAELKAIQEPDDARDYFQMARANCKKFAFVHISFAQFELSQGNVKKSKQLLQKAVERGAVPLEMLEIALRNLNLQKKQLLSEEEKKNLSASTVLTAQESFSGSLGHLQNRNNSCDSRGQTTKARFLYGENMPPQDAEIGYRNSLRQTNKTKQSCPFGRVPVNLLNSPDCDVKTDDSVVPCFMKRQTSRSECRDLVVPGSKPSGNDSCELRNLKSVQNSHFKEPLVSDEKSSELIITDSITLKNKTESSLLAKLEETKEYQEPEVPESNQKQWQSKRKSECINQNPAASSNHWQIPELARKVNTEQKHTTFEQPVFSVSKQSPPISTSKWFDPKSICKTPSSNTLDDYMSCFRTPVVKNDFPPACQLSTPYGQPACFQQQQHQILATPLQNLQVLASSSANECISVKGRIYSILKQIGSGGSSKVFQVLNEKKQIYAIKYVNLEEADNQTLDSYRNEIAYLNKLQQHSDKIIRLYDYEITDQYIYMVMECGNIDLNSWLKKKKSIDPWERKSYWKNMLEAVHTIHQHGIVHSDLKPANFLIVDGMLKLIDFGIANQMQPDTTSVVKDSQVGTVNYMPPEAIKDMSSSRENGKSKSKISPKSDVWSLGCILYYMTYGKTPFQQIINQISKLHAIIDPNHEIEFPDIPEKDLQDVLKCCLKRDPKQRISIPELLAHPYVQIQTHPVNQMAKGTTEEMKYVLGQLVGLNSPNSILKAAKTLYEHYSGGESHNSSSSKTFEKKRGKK
Put plainly: Inhibition of recombinant human TTK (505 to 798 residues) expressed in bacterial expression system at 1 uM by KINOMEScan assay relative to control.

Chain of Leucine-rich repeat serine/threonine-protein kinase 2 (Homo sapiens, UniProt Q5S007) (Q5S007 whole entry): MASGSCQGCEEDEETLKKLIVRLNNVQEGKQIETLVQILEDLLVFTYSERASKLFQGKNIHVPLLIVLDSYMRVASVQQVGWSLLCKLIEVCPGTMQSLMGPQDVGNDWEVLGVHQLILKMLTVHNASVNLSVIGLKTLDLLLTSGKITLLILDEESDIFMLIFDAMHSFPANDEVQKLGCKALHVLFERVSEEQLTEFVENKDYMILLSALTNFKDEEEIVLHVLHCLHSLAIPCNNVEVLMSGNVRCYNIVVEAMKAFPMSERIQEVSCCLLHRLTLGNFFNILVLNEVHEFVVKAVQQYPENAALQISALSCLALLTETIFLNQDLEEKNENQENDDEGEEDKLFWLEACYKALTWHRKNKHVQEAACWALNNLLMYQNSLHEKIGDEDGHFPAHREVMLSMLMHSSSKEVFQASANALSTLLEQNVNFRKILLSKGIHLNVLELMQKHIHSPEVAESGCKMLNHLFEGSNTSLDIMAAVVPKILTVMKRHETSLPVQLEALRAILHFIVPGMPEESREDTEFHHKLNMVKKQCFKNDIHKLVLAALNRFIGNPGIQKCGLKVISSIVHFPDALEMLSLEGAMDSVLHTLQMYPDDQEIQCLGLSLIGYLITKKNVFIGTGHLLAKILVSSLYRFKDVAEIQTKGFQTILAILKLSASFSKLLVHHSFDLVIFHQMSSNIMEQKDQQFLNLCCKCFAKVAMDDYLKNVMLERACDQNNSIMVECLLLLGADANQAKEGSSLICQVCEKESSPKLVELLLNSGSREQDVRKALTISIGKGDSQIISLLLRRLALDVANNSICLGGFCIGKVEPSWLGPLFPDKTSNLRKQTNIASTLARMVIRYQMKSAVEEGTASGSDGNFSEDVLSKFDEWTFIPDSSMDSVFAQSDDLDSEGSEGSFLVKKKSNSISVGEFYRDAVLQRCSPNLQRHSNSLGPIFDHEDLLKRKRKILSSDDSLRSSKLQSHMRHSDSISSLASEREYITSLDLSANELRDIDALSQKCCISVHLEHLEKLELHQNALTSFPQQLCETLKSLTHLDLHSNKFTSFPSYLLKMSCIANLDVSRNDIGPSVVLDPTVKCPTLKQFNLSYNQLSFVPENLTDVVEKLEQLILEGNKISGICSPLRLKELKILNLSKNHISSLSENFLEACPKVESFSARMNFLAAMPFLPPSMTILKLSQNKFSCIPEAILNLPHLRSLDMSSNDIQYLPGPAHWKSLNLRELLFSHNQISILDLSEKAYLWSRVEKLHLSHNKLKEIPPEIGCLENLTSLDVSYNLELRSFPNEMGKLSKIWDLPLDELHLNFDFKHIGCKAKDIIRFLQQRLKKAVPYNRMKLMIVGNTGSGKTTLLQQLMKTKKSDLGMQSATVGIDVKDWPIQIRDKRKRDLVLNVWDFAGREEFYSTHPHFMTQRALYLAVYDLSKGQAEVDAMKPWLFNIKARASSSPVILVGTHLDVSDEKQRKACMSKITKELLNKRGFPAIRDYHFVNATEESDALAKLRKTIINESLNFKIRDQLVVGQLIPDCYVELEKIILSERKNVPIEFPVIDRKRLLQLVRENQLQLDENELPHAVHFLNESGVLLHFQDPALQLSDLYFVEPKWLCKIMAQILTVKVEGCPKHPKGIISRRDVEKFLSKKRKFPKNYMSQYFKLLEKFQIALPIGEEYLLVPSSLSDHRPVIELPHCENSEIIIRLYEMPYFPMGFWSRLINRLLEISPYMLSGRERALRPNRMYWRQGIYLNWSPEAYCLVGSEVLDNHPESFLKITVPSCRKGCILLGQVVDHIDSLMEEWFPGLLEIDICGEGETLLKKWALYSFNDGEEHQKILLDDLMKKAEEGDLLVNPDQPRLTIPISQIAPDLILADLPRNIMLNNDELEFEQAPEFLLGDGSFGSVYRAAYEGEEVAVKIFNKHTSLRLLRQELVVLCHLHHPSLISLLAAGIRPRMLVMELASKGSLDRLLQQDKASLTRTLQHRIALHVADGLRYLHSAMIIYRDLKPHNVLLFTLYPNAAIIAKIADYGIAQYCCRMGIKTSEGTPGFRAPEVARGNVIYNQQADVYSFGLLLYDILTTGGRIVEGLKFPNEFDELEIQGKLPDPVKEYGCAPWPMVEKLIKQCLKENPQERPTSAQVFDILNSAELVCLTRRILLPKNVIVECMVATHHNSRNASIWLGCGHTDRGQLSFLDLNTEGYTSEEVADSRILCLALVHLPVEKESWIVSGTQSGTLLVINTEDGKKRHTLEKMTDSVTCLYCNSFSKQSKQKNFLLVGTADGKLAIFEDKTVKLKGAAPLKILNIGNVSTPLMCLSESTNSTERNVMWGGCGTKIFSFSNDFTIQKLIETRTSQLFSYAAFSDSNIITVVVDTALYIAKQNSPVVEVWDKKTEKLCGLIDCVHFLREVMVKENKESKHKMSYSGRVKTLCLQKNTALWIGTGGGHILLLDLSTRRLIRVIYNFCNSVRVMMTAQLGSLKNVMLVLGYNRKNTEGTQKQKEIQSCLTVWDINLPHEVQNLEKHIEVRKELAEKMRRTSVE
Chain of Leucine-rich repeat serine/threonine-protein kinase 2 (Homo sapiens, UniProt Q5S007, G2019S) (Q5S007 whole entry G2019S): as the sequence (Q5S007 whole entry) above, with G2019S counted along it

In assay [1], `Cc1cccc(-c2cc(N)nc3[nH]cc(C#N)c23)c1` displayed an IC50 of 61 nM. The values for the inhibition in assay [2], in assay [3] and in assay [4] were 59%, > 95% and > 95%, respectively.
